Reference: ChEMBL document CHEMBL3244045, “2-cyano-1,3-dicarbonyl compounds with antiallergic activity” (1977)

Assays:
Assay type in all cases: functional
Rattus norvegicus [1] = test: Antiallergic activity in sc dosed Wistar rat assessed as inhibition of ovalbumin-mediated passive cutaneous anaphylaxis by measuring wheal formation at Tmax
Procedure, shortened: (§1)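 Rat PCA: serum with heat-labile homocytotropic antibody raised in rats to crystallized ovalbumin, Bordetella pertussis vaccine adjuvant; PCA per Ovary–Bier method as modified by Goose and Blair. Test agents as sodium salts, dissolved in pH 7.2 buffer or suspended in 1% methylcellulose by solubility. ED50 from inhibition/log dose line, 95% confidence limits, slope and animal numbers given.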

Rattus norvegicus [2] = test: Antiallergic activity in sc dosed Wistar rat assessed as time between compound administration and ovalbumin challenge to give maximum activity by passive cutaneous anaphylaxis assay
Rattus norvegicus [3] = test: Antiallergic activity in po dosed Wistar rat assessed as inhibition of ovalbumin-mediated passive cutaneous anaphylaxis by measuring wheal formation administered 15 to 20 mins prior to ovalbumin challenge; procedure, shortened: as §1

SMILES	ED50 (Rattus norvegicus [1])	Time (Rattus norvegicus [2])	ED50 (Rattus norvegicus [3])
N#C[C-]1C(=O)c2ccccc2C1=O.[Na+]	85.3 µmol/kg	10 min	–
Cc1ccc2c(c1)C(=O)[C-](C#N)C2=O.[Na+] (stereo not given)	44.1 µmol/kg	10 min	–
COc1cccc2c1C(=O)[C-](C#N)C2=O.[Na+] (stereo not given)	90.2 µmol/kg	10 min	–
CCOc1ccc2c([O-])c(C#N)c(=O)oc2c1.[Na+]	15.1 µmol/kg	10 min	–
Cc1cccc2c([O-])c(C#N)c(=O)oc12.[Na+]	32.8 µmol/kg	10 min	–
Cc1ccc2c([O-])c(C#N)c(=O)oc2c1C.[Na+]	26.2 µmol/kg	10 min	–
Cc1cc2oc(=O)c(C#N)c([O-])c2cc1C.[Na+]	15.2 µmol/kg	10 min	–
Cc1cccc2c1C(=O)[C-](C#N)C2=O.[Na+] (stereo not given)	74 µmol/kg	10 min	–
Cc1ccc2oc(=O)c(C#N)c([O-])c2c1.[Na+]	497 µmol/kg	10 min	–
N#C[C-]1C(=O)c2ccncc2C1=O.[Na+] (stereo not given)	120 µmol/kg	10 min	–
CCc1cc2c([O-])c(C#N)c(=O)oc2cc1C.[Na+]	10.1 µmol/kg	10 min	–
N#Cc1c([O-])c2cc3c(cc2oc1=O)CCCC3.[Na+]	16.4 µmol/kg	10 min	–
N#C[C-]1C(=O)c2cc3ccccc3cc2C1=O.[Na+]	13.8 µmol/kg	10 min	–
N#Cc1c([O-])c2ccccc2oc1=O.[Na+]	39.1 µmol/kg	10 min	–
O=C([O-])c1cc(=O)c2c(OCC(O)COc3cccc4oc(C(=O)[O-])cc(=O)c34)cccc2o1.[Na+].[Na+] [CROMOLYN SODIUM]	13.1 µmol/kg	10 min	–
N#Cc1c([O-])c2cc3ccccc3cc2oc1=O.[Na+]	211 µmol/kg	10 min	–
N#C[C-]1C(=O)c2cccnc2C1=O.[Na+] (stereo not given)	90.6 µmol/kg	10 min	–
N#C[C-]1C(=O)c2ccc(Cl)cc2C1=O.[Na+] (stereo not given)	59.7 µmol/kg	10 min	–
Cc1ccc2c([O-])c(C#N)c(=O)oc2c1.[Na+]	52.4 µmol/kg	10 min	–
CCc1cc2oc(=O)c(C#N)c([O-])c2cc1CC.[Na+]	7.6 µmol/kg	10 min	60 µmol/kg
COc1ccc2oc(=O)c(C#N)c([O-])c2c1.[Na+]	28.2 µmol/kg	10 min	–
Cc1cc2c(cc1C)C(=O)[C-](C#N)C2=O.[Na+]	16.3 µmol/kg	10 min	–
CCc1cc2c(cc1CC)C(=O)[C-](C#N)C2=O.[Na+]	10.9 µmol/kg	20 min	60 µmol/kg
CCc1ccc2c([O-])c(C#N)c(=O)oc2c1.[Na+]	23.8 µmol/kg	10 min	–
